Residues, ends and D or L forms follow the SMILES beside them.
What was measured:
[1] = biological target: Delta-type opioid receptor (Rattus norvegicus, UniProt P33533); test: Displacement of [3H]deltorphin C from rat delta opioid receptor in brain P2 synaptosomes; type: subcellular
Procedure, shortened: (§1)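 Rat brain synaptosome (P2) membranes, preincubated to remove endogenous opioid peptides, stored at -80 °C in buffered 20% glycerol. Five to eight ligand concentrations, each in duplicate, with independent repeats on different synaptosome preparations. Bound radioligand collected on glass fiber filters soaked in 0.1% polyethylenimine and washed thrice in ice-cold buffered BSA. Ki by Cheng-Prusoff; mean ± SE.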

Mu-type opioid receptor [2] = biological target: Mu-type opioid receptor (Rattus norvegicus, UniProt P33535); test: Displacement of [3H]DAMGO from rat mu opioid receptor in brain P2 synaptosomes; type: subcellular; procedure, shortened: as §1
Chain of Mu-type opioid receptor (Rattus norvegicus, UniProt P33535) (P33535 whole entry): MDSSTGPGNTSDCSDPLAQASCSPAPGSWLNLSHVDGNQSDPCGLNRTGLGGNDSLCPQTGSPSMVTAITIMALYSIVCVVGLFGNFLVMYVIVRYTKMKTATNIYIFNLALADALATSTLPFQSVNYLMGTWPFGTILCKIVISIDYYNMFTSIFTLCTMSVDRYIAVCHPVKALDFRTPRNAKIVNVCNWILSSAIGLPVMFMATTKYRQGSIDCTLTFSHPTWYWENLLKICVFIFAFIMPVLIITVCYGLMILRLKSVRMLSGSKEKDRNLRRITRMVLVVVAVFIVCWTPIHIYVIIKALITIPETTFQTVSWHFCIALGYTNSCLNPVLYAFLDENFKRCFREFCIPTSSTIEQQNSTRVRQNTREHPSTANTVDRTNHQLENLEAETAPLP

[3] = biological target: Delta-type opioid receptor (Mus musculus) (UniProt P32300); test: (§2) Functional bioactivity against delta opioid receptor in mouse vas deferens; type: tissue-based
Chain of Delta-type opioid receptor (Mus musculus) (P32300 whole entry): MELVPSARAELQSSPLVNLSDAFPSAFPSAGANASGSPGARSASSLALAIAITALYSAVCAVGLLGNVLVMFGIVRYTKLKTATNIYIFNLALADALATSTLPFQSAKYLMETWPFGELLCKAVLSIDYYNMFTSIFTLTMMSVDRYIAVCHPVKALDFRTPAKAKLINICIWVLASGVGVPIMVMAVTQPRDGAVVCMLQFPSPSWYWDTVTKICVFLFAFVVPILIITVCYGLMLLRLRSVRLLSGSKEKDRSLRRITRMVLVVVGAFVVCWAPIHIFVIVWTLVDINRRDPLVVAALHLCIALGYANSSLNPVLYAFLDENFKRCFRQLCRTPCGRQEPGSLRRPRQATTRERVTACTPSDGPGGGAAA
Procedure, shortened: (§3)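 MVD strips field-stimulated with supramaximal bipolar rectangular pulses. Agonist read-out is inhibition of the electrically evoked twitch, referenced to deltorphin C, with IC50 taken from dose-response curves. For antagonism, compound is added 5 min before deltorphin C, and pA2 comes from Schild plot of the rightward curve shift. At least six experiments on fresh tissue; mean ± SE.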

[4] = biological target: Delta-type opioid receptor (Mus musculus, UniProt P32300); test: as §2; type: tissue-based; procedure, shortened: as §3
Chain of Delta-type opioid receptor (Mus musculus, UniProt P32300) (P32300 whole entry): as above

Mu-type opioid receptor [5] = biological target: Mu-type opioid receptor (Cavia porcellus, UniProt P97266); test: Functional bioactivity against mu opioid receptor in guinea-pig ileum; type: tissue-based
Chain of Mu-type opioid receptor (Cavia porcellus, UniProt P97266) (P97266 whole entry): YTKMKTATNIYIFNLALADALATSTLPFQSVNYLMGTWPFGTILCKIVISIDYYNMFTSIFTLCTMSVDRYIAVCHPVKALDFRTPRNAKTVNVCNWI
Procedure, shortened: as §3, with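 “Myenteric plexus-longitudinal muscle from male guinea pig ileum,” for “MVD strips”, “dermorphin,” for “deltorphin C,”, “plot.” for “plot of the rightward curve shift.”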

[6] = biological target: Opioid receptors; mu & delta (Rattus norvegicus) (UniProt P33533+P33535); test: Selectivity for rat delta opioid receptor over mu opioid receptor; type: protein assay
Chain of Opioid receptors; mu & delta (Rattus norvegicus) (P33533 whole entry, looked up): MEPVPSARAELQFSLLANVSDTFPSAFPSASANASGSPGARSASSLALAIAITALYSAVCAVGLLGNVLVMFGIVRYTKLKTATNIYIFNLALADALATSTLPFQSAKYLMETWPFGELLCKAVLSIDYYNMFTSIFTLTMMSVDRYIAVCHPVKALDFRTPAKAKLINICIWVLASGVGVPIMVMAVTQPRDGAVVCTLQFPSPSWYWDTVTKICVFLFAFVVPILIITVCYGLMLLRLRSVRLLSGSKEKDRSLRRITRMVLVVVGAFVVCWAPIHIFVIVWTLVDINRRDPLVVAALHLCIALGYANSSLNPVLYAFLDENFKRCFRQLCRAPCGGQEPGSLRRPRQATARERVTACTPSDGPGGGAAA
Chain of Opioid receptors; mu & delta (Rattus norvegicus) (P33535 whole entry, looked up): as the sequence (P33535 whole entry) above

Chain of Delta-type opioid receptor (Rattus norvegicus, UniProt P33533) (P33533 whole entry): as the sequence (P33533 whole entry, looked up) above

Row | SMILES | Ki [1] [nM] | Ki (Mu-type opioid receptor [2]) [nM] | max activation [3] [%] | Activity ([3]; filed as partial agonist) | IC50 [4] [nM] | IC50 (Mu-type opioid receptor [5]) [nM] | Ratio Ki [6] | Activity ([3]; filed as antagonist)
1 | N[C@@H](Cc1ccc(O)cc1)C(=O)N1CCC[C@H]1C(=O)N[C@@H](Cc1ccccc1)C(=O)N[C@@H](Cc1ccccc1)C(=O)NCCCCC/N=C(S)/N=C1/C=CC(=C2c3ccc(O)cc3Oc3cc(O)ccc32)C(C(=O)O)=C1 | 668 | 252 | 20 | Partial agonist | 200 | 120 |  | 
2 | Cc1cc(O)cc(C)c1C[C@H](N)C(=O)N1Cc2ccccc2C[C@H]1C(=O)N[C@@H](CCC(=O)O)C(=O)N[C@@H](CN1C(=O)c2cc3ccc(N(C)C)cc3cc2C1=O)C(N)=O (HELM PEPTIDE1{[Cc1cc(O)cc(C)c1C[C@H](N)C(=O)[*:2]].[Tic].E.[CN(C)c1ccc2cc3c(cc2c1)C(=O)N(C[C@H](N[*:1])C(=O)[*:2])C3=O].[am]}$$$$V2.0) | 7.8 | 7880 |  |  |  | 100 |  | 
3 | CN(C)c1ccc2cc3c(cc2c1)C(=O)N(CC(NC(=O)CCCCCNC(=O)[C@H](Cc1ccccc1)NC(=O)[C@H](Cc1ccccc1)NC(=O)[C@@H]1CCCN1C(=O)[C@@H](N)Cc1ccc(O)cc1)C(N)=O)C3=O (some centres not stated) (HELM PEPTIDE1{Y.P.F.F.[O=C(CCCCCN[*:1])[*:2]].[CN(C)c1ccc2cc3c(cc2c1)C(=O)N(CC(N[*:1])C(=O)[*:2])C3=O].[am]}$$$$V2.0) |  |  | 29 | Partial agonist |  |  |  | 
4 | CN(C)c1ccc2cc3c(cc2c1)C(=O)N(C[C@H](NC(=O)CCCCCNC(=O)[C@H](Cc1ccccc1)NC(=O)[C@H](Cc1ccccc1)NC(=O)[C@@H]1CCCN1C(=O)[C@@H](N)Cc1ccc(O)cc1)C(N)=O)C3=O (HELM PEPTIDE1{Y.P.F.F.[O=C(CCCCCN[*:1])[*:2]].[CN(C)c1ccc2cc3c(cc2c1)C(=O)N(C[C@H](N[*:1])C(=O)[*:2])C3=O].[am]}$$$$V2.0) | 5940 | 244 |  |  | 300 | 253 |  | 
5 | CN(C)c1ccc2cc3c(cc2c1)C(=O)N(CC(NC(=O)[C@@H]1CCCN1C(=O)[C@@H](N)Cc1ccc(O)cc1)C(=O)N[C@@H](Cc1ccccc1)C(N)=O)C3=O (some centres not stated) |  |  | 22 | Partial agonist |  |  | 4.1 | 
6 | CN(C)c1ccc2cc3c(cc2c1)C(=O)N(C[C@H](NC(=O)[C@@H]1CCCN1C(=O)[C@@H](N)Cc1ccc(O)cc1)C(=O)N[C@@H](Cc1ccccc1)C(N)=O)C3=O | 839 | 3420 |  |  | 500 | 389 |  | 
7 | Cc1cc(O)cc(C)c1C[C@H](N)C(=O)N1Cc2ccccc2C[C@H]1C(=O)N[C@@H](CCC(=O)O)C(=O)NCCCCCC(=O)N[C@@H](CN1C(=O)c2cc3ccc(N(C)C)cc3cc2C1=O)C(N)=O | 0.158 | 41.3 |  |  |  | 244 |  | 
8 | Cc1cc(O)cc(C)c1C[C@H](N)C(=O)N1Cc2ccccc2CC1C(=O)N[C@@H](CCC(=O)O)C(=O)NCCCCCC(=O)NC(CN1C(=O)c2cc3ccc(N(C)C)cc3cc2C1=O)C(N)=O (some centres not stated) |  |  |  |  |  |  | 261 | Antagonist

— ChEMBL document CHEMBL1148646, “6-N,N-dimethylamino-2,3-naphthalimide: a new environment-sensitive fluorescent probe in delta- and mu-selective opioid peptides” (J Med Chem, 2006)
